# Test results from ChEMBL document CHEMBL1938274, “Discovery of potent and specific CXCR3 antagonists” (Bioorg Med Chem Lett, 2012).
# Experiments:
# [1] = biological target: T1, C-X-C chemokine receptor type 3 (Homo sapiens, UniProt P49682); test: Displacement of [125I]-IP-10 from CXCR3 in presence of 100% human serum
# T1 sequence (P49682 whole entry): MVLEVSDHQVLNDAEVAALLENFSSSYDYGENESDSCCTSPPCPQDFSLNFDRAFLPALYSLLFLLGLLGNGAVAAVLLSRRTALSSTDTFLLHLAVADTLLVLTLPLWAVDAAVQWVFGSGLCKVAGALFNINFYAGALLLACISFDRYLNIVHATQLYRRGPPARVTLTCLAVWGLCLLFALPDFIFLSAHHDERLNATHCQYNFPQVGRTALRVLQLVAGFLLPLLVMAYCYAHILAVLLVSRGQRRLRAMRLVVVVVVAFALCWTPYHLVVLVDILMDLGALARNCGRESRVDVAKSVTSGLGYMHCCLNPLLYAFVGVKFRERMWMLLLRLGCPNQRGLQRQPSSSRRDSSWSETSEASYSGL
# [2] = biological target: T1, C-X-C chemokine receptor type 3; test: Displacement of [125I]-IP-10 from CXCR3
# PBL [3] = test: Toxicity in human PBL assessed as chromosomal aberrations at 7.81 to 1000 ug/mL; assay type: cell-based
# How it was run: (§1)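 Cultured human peripheral blood lymphocytes exposed at 7.81–1000 μg/mL, with and without S9 metabolic activation; chromosomal aberrations scored.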
# PBL [4] = test: Toxicity in human PBL assessed as chromosomal aberrations at 7.81 to 1000 ug/mL in the presence of S9; assay type: cell-based; how it was run: as §1
# [5] = Apparent oral bioavailability in mouse at 5 mg/kg; assay type: ADME, organism-based; conditions: in vivo, read-out: Fapp
# [6] = Volume of distribution at steady state in rat at 0.5 mg/kg, iv; assay type: ADME, organism-based; design: dose 0.5 mg/kg, route intravenous; conditions: in vivo, read-out: Vdss
# How it was run: (§2)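 Single intravenous dose in 10% N,N-dimethylacetamide, 10% ethanol, 30% propylene glycol, 50% water: 1 mg/kg mouse; 0.5 mg/kg rat, beagle dog, cynomolgus monkey. Plasma clearance also given as percent of hepatic blood flow.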
# [7] = Clearance in mouse at 1 mg/kg, iv; assay type: ADME, organism-based; design: dose 1 mg/kg, route intravenous; conditions: in vivo; how it was run: as §2
# [8] = Clearance in cynomolgus monkey at 0.5 mg/kg, iv; assay type: ADME, organism-based, Macaca fascicularis; design: dose 0.5 mg/kg, route intravenous; conditions: in vivo; how it was run: as §2
# [9] = Mean residence time in rat at 0.5 mg/kg, iv; assay type: ADME, organism-based; design: dose 0.5 mg/kg, route intravenous; conditions: in vivo; how it was run: as §2
# [10] = Apparent oral bioavailability in Beagle dog at 2 mg/kg; assay type: ADME, organism-based, Canis lupus familiaris; conditions: in vivo, read-out: Fapp
# [11] = Volume of distribution at steady state in mouse at 1 mg/kg, iv; assay type: ADME, organism-based; design: dose 1 mg/kg, route intravenous; conditions: in vivo, read-out: Vdss; how it was run: as §2
# [12] = Apparent oral bioavailability in cynomolgus monkey at 2 mg/kg; assay type: ADME, organism-based, Macaca fascicularis; conditions: in vivo, read-out: Fapp
# [13] = Mean residence time in mouse at 1 mg/kg, iv; assay type: ADME, organism-based; design: dose 1 mg/kg, route intravenous; conditions: in vivo; how it was run: as §2
# [14] = Volume of distribution at steady state in Beagle dog at 0.5 mg/kg, iv; assay type: ADME, organism-based, Canis lupus familiaris; design: dose 0.5 mg/kg, route intravenous; conditions: in vivo, read-out: Vdss; how it was run: as §2
# [15] = Mean residence time in Beagle dog at 0.5 mg/kg, iv; assay type: ADME, organism-based, Canis lupus familiaris; design: dose 0.5 mg/kg, route intravenous; conditions: in vivo; how it was run: as §2
# [16] = Apparent oral bioavailability in rat at 2 mg/kg; assay type: ADME, organism-based; conditions: in vivo, read-out: Fapp
# [17] = Clearance in Beagle dog at 0.5 mg/kg, iv; assay type: ADME, organism-based, Canis lupus familiaris; design: dose 0.5 mg/kg, route intravenous; conditions: in vivo; how it was run: as §2
# [18] = Clearance in rat at 0.5 mg/kg, iv; assay type: ADME, organism-based; design: dose 0.5 mg/kg, route intravenous; conditions: in vivo; how it was run: as §2
# [19] = Mean residence time in cynomolgus monkey at 0.5 mg/kg, iv; assay type: ADME, organism-based, Macaca fascicularis; design: dose 0.5 mg/kg, route intravenous; conditions: in vivo; how it was run: as §2
# [20] = Volume of distribution at steady state in cynomolgus monkey at 0.5 mg/kg, iv; assay type: ADME, organism-based, Macaca fascicularis; design: dose 0.5 mg/kg, route intravenous; conditions: in vivo, read-out: Vdss; how it was run: as §2
# Cytochrome P450 3A4 = Cytochrome P450 3A4 (Homo sapiens, UniProt P08684); test: Time dependent inhibition of CYP3A4; assay type: ADME
# Chain of Cytochrome P450 3A4 (P08684 whole entry): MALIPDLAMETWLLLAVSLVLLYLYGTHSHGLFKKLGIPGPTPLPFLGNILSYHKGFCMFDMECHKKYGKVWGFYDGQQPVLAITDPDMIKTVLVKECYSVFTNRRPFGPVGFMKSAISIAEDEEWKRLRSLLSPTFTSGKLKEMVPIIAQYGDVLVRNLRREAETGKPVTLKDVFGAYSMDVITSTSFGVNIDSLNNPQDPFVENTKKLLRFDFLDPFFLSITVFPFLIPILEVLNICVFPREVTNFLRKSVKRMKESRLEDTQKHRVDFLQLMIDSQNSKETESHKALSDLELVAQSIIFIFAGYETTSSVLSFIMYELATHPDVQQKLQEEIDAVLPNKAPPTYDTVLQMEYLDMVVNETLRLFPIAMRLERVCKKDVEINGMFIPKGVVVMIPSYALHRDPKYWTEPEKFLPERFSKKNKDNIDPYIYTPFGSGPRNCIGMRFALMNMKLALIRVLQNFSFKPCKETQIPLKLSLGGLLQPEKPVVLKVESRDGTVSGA
# [21] = biological target: T2, C-X-C chemokine receptor type 3 (Mus musculus, UniProt O88410); test: Receptor occupancy of CXCR3 in mouse whole blood assessed as inhibition of ITAC binding by fluorescence quenching based FACS analysis
# T2 sequence (O88410 whole entry): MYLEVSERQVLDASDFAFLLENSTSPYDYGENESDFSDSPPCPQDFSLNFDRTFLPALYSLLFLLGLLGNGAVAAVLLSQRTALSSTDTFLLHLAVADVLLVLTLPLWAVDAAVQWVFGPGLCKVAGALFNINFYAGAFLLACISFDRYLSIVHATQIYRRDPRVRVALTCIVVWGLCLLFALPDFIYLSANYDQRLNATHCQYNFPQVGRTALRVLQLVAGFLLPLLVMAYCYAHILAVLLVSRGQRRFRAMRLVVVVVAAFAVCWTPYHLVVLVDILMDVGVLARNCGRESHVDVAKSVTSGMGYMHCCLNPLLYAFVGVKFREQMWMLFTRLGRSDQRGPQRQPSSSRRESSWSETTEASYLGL
# Blood [22] = test: Drug level in C57BL/6 mouse blood at 10 mg/kg, sc after 1 hr; assay type: ADME, organism-based; design: dose 10 mg/kg, route subcutaneous; conditions: in vivo
# How it was run: (§3)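 C57BL/6 mice given bleomycin intra-tracheally and dosed subcutaneously by osmotic mini-pump for 6 days; plasma collected to measure drug level, reported 1 h post dose.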
# Blood [23] = test: Drug level in C57BL/6 mouse blood at 1 mg/kg, sc after 1 hr; assay type: ADME, organism-based; design: dose 1 mg/kg, route subcutaneous; conditions: in vivo; how it was run: as §3
structure (smiles),measurement,setting,value
CCS(=O)(=O)CCN(C(=O)Cc1ccc(F)c(C(F)(F)F)c1)[C@H](C)c1nc2ncccc2c(=O)n1-c1ccc(F)cc1,IC50,[1],50 nM
same,IC50,[2],42 nM
same,Activity,PBL [3],Non-toxic
same,Activity,PBL [4],Non-toxic
C[C@H](c1nc2ncccc2c(=O)n1-c1ccc(F)cc1)N(CC1CCS(=O)(=O)CC1)C(=O)Cc1ccc(F)c(C(F)(F)F)c1,bioavailability,[5],59%
same,Vd,[6],5 L/kg
same,clearance,[7],5.67 mL/min/kg
same,clearance,[8],5.67 mL/min/kg
same,MRT,[9],2.4 h
same,bioavailability,[10],> 100%
same,IC50,[1],17 nM
same,Vd,[11],0.73 L/kg
same,bioavailability,[12],51%
same,MRT,[13],2.1 h
same,IC50,[2],7 nM
same,Vd,[14],1.3 L/kg
same,Activity,PBL [3],Non-toxic
same,MRT,[15],1.5 h
same,bioavailability,[16],> 100%
same,clearance,[17],14.8 mL/min/kg
same,Activity,PBL [4],Non-toxic
same,clearance,[18],35 mL/min/kg
same,MRT,[19],6.4 h
same,Vd,[20],2.2 L/kg
C[C@H](c1nc2ncccc2c(=O)n1-c1ccc(F)cc1)N(CC1CCS(=O)(=O)CC1)C(=O)Cc1ccc(C(F)(F)F)c(F)c1,IC50,[1],22 nM
same,IC50,[2],7 nM
same,Activity,PBL [3],Non-toxic
same,Activity,PBL [4],Non-toxic
CCOc1ccc(-c2c([C@@H](C)N(CCS(=O)(=O)CC)C(=O)Cc3ccc(F)c(C(F)(F)F)c3)nc3ccccn3c2=O)cc1,TDI,Cytochrome P450 3A4,Not Active
CCS(=O)(=O)CCN(C(=O)Cc1ccc(F)c(C(F)(F)F)c1)[C@H](C)c1nc2ccccn2c(=O)c1-c1ccc(O)cc1,TDI,Cytochrome P450 3A4,Active
CCOc1ccc(-c2c([C@@H](C)N(CCS(=O)(=O)CC)C(=O)Cc3ccc(F)c(C(F)(F)F)c3)nc3ncccn23)cc1,TDI,Cytochrome P450 3A4,Not Active
CCS(=O)(=O)CCN(C(=O)Cc1ccc(F)c(C(F)(F)F)c1)[C@H](C)c1nc2ncccn2c1-c1ccc(O)cc1,TDI,Cytochrome P450 3A4,Active
C[C@H](c1nc2ncccc2c(=O)n1-c1ccc(O)cc1)N(Cc1cccnc1)C(=O)Cc1ccc(OC(F)(F)F)cc1,IC50,[1],4.1 nM
same,IC50,[2],816 nM
CCS(=O)(=O)CCN(C(=O)Cc1ccc(F)c(C(F)(F)F)c1)[C@H](C)c1nc2ncccc2c(=O)n1-c1ccc(C#N)cc1,bioavailability,[5],17%
same,clearance,[7],5.83 mL/min/kg
same,clearance,[8],12.3 mL/min/kg
same,bioavailability,[10],69%
same,bioavailability,[12],13%
same,MRT,[13],0.7 h
same,Activity,PBL [3],Toxic
same,MRT,[15],1.2 h
same,clearance,[17],16.7 mL/min/kg
same,Activity,PBL [4],Toxic
same,MRT,[19],1.7 h
CCOc1ccc(-n2c([C@@H](C)N(Cc3cccnc3)C(=O)Cc3ccc(OC(F)(F)F)cc3)nc3ncccc3c2=O)cc1,IC50,[21],1900 nM
same,Drug uptake,Blood [22],2.3 mg/kg
same,Drug uptake,Blood [23],0.16 µM
CCS(=O)(=O)CCN(C(=O)Cc1ccc(F)c(C(F)(F)F)c1)[C@H](C)c1nc2ccccn2c(=O)c1-c1ccc(C#N)cc1,Activity,PBL [3],Toxic
same,Activity,PBL [4],Toxic
CCS(=O)(=O)CCN(C(=O)Cc1ccc(C(F)(F)F)c(F)c1)[C@H](C)c1nc2ncccc2c(=O)n1-c1ccc(C#N)cc1,Activity,PBL [3],Toxic
same,Activity,PBL [4],Toxic
